These results are taken from ChEMBL document CHEMBL3600302, “A Ligand-Based Drug Design. Discovery of 4-Trifluoromethyl-7,8-pyranocoumarin as a Selective Inhibitor of Human Cytochrome P450 1A2” (J Med Chem, 2015).

Each structure is given as a SMILES string.

The term Ki denotes the equilibrium dissociation constant of an inhibitor or competing ligand from its target.

In data set [1] the target is T1, Cytochrome P450 1A2 (Homo sapiens, UniProt P05177).
T1 sequence (P05177 whole entry): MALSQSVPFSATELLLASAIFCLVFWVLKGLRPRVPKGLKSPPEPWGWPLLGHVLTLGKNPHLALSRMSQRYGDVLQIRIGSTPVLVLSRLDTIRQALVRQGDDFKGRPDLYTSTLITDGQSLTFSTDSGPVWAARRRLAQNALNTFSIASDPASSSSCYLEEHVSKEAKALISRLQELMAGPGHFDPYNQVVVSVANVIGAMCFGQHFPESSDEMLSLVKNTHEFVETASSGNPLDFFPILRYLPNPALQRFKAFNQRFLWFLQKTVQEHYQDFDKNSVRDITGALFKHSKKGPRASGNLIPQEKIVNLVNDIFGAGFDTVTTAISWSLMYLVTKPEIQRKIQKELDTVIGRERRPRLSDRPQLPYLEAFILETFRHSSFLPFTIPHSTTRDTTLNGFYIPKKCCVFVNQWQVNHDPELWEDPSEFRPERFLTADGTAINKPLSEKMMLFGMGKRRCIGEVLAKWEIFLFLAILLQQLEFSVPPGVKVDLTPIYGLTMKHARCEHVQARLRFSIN
In words: Inhibition of human microsomal CYP1A2-dependent methoxyresorufin-O-demethylase activity by spectrofluorimetric analysis in presence of NADPH regenerating solution. The method, boiled down: (§1)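 Microsomal P450 (final 5 nM) in 0.1 M potassium phosphate pH 7.6 with MgCl2 at 37 °C. Substrate final 5 µM: ethoxyresorufin for 1A1/1B1, methoxyresorufin for 1A2. Ki was taken as the x-intercept of Dixon plots (1/v0 vs [I]). Mean ± SD of three independent experiments. Selectivity ratios are ratios of these Ki.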

The species entered for data set [2] is Homo sapiens. In words: Selectivity ratio of Ki for human microsomal CYP1B1 to Ki for human microsomal CYP1A2. The method, boiled down:
(§2)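 Microsomal P450 (final 5 nM) in 0.1 M potassium phosphate pH 7.6 with MgCl2 at 37 °C. Substrate final 5 µM: ethoxyresorufin for 1A1/1B1, methoxyresorufin for 1A2. […] Ki was taken as the x-intercept of Dixon plots (1/v0 vs [I]). Mean ± SD of three independent experiments. Selectivity ratios are ratios of these Ki.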

The next data set addresses T2, Cytochrome P450 1B1 (Homo sapiens, UniProt Q16678).
T2 sequence (Q16678 whole entry): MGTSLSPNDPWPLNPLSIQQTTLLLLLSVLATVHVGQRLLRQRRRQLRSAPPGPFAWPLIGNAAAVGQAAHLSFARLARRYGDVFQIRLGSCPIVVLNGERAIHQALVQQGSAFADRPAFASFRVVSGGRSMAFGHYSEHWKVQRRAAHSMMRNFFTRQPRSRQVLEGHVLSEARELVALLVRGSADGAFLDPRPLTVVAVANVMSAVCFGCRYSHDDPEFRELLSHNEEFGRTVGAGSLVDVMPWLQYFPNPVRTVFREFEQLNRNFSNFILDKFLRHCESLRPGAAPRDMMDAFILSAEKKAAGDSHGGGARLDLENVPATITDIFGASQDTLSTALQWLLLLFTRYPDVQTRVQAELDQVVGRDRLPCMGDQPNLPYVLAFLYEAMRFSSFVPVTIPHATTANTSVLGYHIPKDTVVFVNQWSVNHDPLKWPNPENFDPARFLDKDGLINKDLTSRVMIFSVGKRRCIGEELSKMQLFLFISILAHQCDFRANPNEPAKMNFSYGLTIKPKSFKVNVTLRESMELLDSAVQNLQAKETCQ
Kind of data set: Inhibition of human microsomal CYP1B1-dependent ethoxyresorufin-O-deethylase activity by spectrofluorimetric analysis in presence of NADPH regenerating solution. The method, boiled down:
as §1

The target in data set [3] is T1, Cytochrome P450 1A2. Kind of data set: Time-dependent inhibition of human microsomal CYP1A2-dependent methoxyresorufin-O-demethylase activity by spectrofluorimetric analysis in presence of NADPH regenerating solution. Put shortly:
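1A2 MROD run with NADPH at 0.0125, 0.025, 0.05 and 0.1 µM inhibitor, product monitored continuously over 6 min. Activity at different times came from first derivatives of product curves, expressed as % of control remaining. KI and limiting kinact were derived from the resulting linear plot.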

Another data set has as its target T3, Cytochrome P450 1A1 (Homo sapiens, UniProt P04798).
T3 sequence (P04798 whole entry): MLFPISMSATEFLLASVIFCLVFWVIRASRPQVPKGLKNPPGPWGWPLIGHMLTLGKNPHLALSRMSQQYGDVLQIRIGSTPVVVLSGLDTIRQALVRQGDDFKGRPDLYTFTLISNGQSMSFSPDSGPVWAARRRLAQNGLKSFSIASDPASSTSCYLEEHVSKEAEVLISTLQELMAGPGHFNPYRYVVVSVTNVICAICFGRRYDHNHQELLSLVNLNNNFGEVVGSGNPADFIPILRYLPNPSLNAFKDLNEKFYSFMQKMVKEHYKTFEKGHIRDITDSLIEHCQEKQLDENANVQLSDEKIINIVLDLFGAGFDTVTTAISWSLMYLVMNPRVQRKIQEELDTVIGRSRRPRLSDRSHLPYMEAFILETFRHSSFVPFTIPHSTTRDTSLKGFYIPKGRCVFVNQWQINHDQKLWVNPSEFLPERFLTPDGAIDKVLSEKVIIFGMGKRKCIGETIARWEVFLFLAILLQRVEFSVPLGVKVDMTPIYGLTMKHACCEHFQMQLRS
In words: Inhibition of human microsomal CYP1A1-dependent ethoxyresorufin-O-deethylase activity by spectrofluorimetric analysis in presence of NADPH regenerating solution. The method, boiled down:
as §2

Data set [4] is filed under the species Homo sapiens. Kind of data set: Selectivity ratio of Ki for human microsomal CYP1A1 to Ki for human microsomal CYP1A2. Put shortly:
as §2

As to `Cc1cc2c(ccc3c(-c4ccccc4)c(C)c(=O)oc32)o1`, the Ki on Cytochrome P450 1A2 [1] stood at 3.7 µM; at Cytochrome P450 1B1 it was 22.6 µM; on Cytochrome P450 1A1 it was 11.6 µM. The figures for the Ratio Ki in the data set filed under Homo sapiens [2] and in the data set listed under Homo sapiens [4] were 6.1 and 3.1, respectively. The TDI result on Cytochrome P450 1A2 [3] is given as “Not Active”.

As to `O=c1cc(-c2ccccc2)oc2c3c(ccc12)OCO3`, the Ki on Cytochrome P450 1A2 [1] came out at 0.09 µM; at Cytochrome P450 1B1, 0.48 µM; on Cytochrome P450 1A1, 1.23 µM. Moreover, the Ratio Ki in the data set filed under Homo sapiens [2] is 5.3; in the data set filed under Homo sapiens [4], 14.

Consider `O=c1cc(-c2ccccc2)oc2c3c(cc(O)c12)OCC=C3`, for which the Ki on Cytochrome P450 1B1 turned out to be 0.0056 µM; at Cytochrome P450 1A1 it was 0.11 µM.

Consider `O=c1cc(-c2ccccc2)c2ccc3c(c2o1)OCO3`, for which the Ki at Cytochrome P450 1A2 [1] is 3.55 µM; on Cytochrome P450 1A1, > 200 µM. Also, on Cytochrome P450 1A2 [3], the TDI entry was “Not Active”.

With `Cc1cc(=O)oc2c3c(ccc12)OCC=C3`, the Ki at Cytochrome P450 1A2 [1] is 1.51 µM; on Cytochrome P450 1B1 it was 12 µM; at Cytochrome P450 1A1, 110 µM. The Ratio Ki in the data set listed under Homo sapiens [2] is 7.9; in the data set filed under Homo sapiens [4], 73. Further, at Cytochrome P450 1A2 [3], the TDI entry is reported as “Not Active”.

`O=c1cc(-c2ccccc2)oc2c3c(ccc12)OCC=C3`: the Ki on Cytochrome P450 1A1 is 0.27 µM.

For the compound `O=c1cc(-c2ccccc2)oc2c1ccc1ncccc12`, the Ki at Cytochrome P450 1A2 [1] amounted to 0.076 µM; on Cytochrome P450 1B1, 0.12 µM; at Cytochrome P450 1A1, 0.04 µM. In addition, the Ratio Ki was 1.8 in the data set listed under Homo sapiens [2] and 0.5 in the data set listed under Homo sapiens [4].

Turning to `Cc1c(-c2ccccc2)c2ccc3c(c2oc1=O)C=CCO3`, the values for the Ki at Cytochrome P450 1A2 [1], on Cytochrome P450 1B1 and on Cytochrome P450 1A1 were 1.72 µM, 21.2 µM and 18.4 µM, respectively. Further, the Ratio Ki was found to be 12 in the data set filed under Homo sapiens [2] and 11 in the data set listed under Homo sapiens [4]. Also, the TDI entry on Cytochrome P450 1A2 [3] was “Not Active”.

On to `Cc1nc2c([nH]1)c(=O)n(C)c(=O)n2Cc1ccco1` [FURAFYLLINE], for which the Ki on Cytochrome P450 1B1 and on Cytochrome P450 1A1 was > 200 µM each time.

With `Cc1cc(=O)oc2c1ccc1ncccc12`, the Ki at Cytochrome P450 1A2 [1] turned out to be 14.2 µM; on Cytochrome P450 1B1 it was 46.6 µM; on Cytochrome P450 1A1 it was 101 µM. In addition, the Ratio Ki in the data set filed under Homo sapiens [2] worked out at 3.3; in the data set listed under Homo sapiens [4], 7.1. In addition, the TDI result on Cytochrome P450 1A2 [3] is “Not Active”.

Consider `O=c1cc(-c2ccccc2)c2ccc3c(c2o1)C=CCO3`, for which the Ki at Cytochrome P450 1A2 [1] is 1.29 µM; on Cytochrome P450 1B1, 5.04 µM; at Cytochrome P450 1A1 it was 25.2 µM. In addition, the Ratio Ki in the data set filed under Homo sapiens [2] was determined as 3.9; in the data set filed under Homo sapiens [4] it was 20. Moreover, at Cytochrome P450 1A2 [3], the TDI result was “Not Active”.

On to `Cc1cc2c(ccc3c(C(F)(F)F)cc(=O)oc32)o1`, for which the Ki at Cytochrome P450 1A2 [1] came out at 1.35 µM; on Cytochrome P450 1B1, 46.8 µM; on Cytochrome P450 1A1, 60.7 µM. The Ratio Ki in the data set listed under Homo sapiens [2] is 35; in the data set filed under Homo sapiens [4], 45. At Cytochrome P450 1A2 [3], the TDI entry is recorded as “Not Active”.

On to `O=c1cc(-c2ccccc2)oc2c1ccc1ccccc12` [ALPHA-NAPHTHOFLAVONE], for which the Ki at Cytochrome P450 1A1 turned out to be 0.045 µM.

For the compound `Cc1cc2c(ccc3c(C)cc(=O)oc32)o1`, the figures for the Ki on Cytochrome P450 1A2 [1], at Cytochrome P450 1B1 and at Cytochrome P450 1A1 were 1.15 µM, 7.46 µM and 37.9 µM, respectively. Further, the Ratio Ki in the data set listed under Homo sapiens [2] came to 6.5; in the data set filed under Homo sapiens [4], 33. For the same compound, the TDI result on Cytochrome P450 1A2 [3] is “Not Active”.

On to `Cc1cc2c(ccc3c(-c4ccccc4)cc(=O)oc32)o1`, for which the Ki turned out to be 5.02 µM at Cytochrome P450 1A2 [1], 4.62 µM at Cytochrome P450 1B1 and 12 µM at Cytochrome P450 1A1. In addition, the Ratio Ki was found to be 0.9 in the data set listed under Homo sapiens [2] and 2.4 in the data set listed under Homo sapiens [4]. Further, the TDI entry on Cytochrome P450 1A2 [3] is “Not Active”.
